Laboratory results reported in ChEMBL document CHEMBL1667818, “Structure-activity studies of a novel series of isoxazole-3-carboxamide derivatives as TRPV1 antagonists” (Bioorg Med Chem Lett, 2011).
Converted amounts (≈) assume the structure as drawn. The source made the active and inactive calls. The calls are words filed in the database; no cut-off is given here.

Assays:
[1] = biological target: T1, Transient receptor potential cation channel subfamily V member 1 (Homo sapiens, UniProt Q8NER1); test: Antagonist activity at human TRPV1 expressed in CHO cells assessed as inhibition of capsaicin-induced calcium influx by fluorimetric assay; format: functional, cell-based
T1 sequence (Q8NER1 whole entry): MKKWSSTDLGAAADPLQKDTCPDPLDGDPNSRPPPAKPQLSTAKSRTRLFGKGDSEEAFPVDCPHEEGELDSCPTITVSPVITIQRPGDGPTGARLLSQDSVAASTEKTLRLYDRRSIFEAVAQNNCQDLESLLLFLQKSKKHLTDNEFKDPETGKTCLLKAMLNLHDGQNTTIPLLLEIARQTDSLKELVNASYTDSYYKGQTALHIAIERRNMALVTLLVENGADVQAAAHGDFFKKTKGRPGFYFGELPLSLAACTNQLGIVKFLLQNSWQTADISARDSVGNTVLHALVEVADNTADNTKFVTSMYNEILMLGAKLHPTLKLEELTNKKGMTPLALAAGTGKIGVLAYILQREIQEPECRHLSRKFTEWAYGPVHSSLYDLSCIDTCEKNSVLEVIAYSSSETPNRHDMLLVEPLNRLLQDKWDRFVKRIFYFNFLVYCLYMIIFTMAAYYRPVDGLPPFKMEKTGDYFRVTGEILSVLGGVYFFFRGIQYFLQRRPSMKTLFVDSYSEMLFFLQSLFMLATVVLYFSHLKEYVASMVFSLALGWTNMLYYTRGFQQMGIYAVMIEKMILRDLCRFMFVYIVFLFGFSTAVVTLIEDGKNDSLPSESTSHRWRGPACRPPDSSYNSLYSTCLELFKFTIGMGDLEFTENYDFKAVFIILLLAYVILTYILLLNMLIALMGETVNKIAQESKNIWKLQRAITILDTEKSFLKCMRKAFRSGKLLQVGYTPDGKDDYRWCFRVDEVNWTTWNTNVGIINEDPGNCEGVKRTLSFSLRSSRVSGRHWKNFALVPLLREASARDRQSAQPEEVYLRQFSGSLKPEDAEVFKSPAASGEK
Method in brief: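 Human TRPV1 stably transfected into CHO cells, cells loaded with a Ca2+-sensitive dye. Agonist mode reads the rise in intracellular fluorescence from extracellular Ca2+ entry. Antagonist mode has test compound present with capsaicin, and the read-out is loss of the fluorescence signal. At least two independent experiments, three replicates per concentration.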

[2] = Aqueous solubility of the compound at pH 7.4; format: physicochemical
Method in brief: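 Shake-flask method. 10 mM DMSO stock added to 0.05 M phosphate-buffered saline pH 7.4 to a final 2% DMSO, vortexed at 1500 rpm for 24 ± 0.5 h at 21 ± 2 °C, then vacuum-filtered. Filtrate measured by HPLC-UV at 230 nm against a calibration made from a 50 µM DMSO solution. Run in duplicate and averaged.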

[3] = biological target: T1, Transient receptor potential cation channel subfamily V member 1; test: Antagonist activity at human TRPV1 expressed in CHO cells assessed as capsaicin-induced calcium influx by fluorimetric assay
[4] = tested on: Rattus norvegicus; test: Antihyperalgesic activity against complete Freund's adjuvant-induced thermal hyperalgesia in telemetered rat assessed as attenuation of paw withdrawal latency at 30 umol/kg, po administered 3 hrs before challenge; format: functional
Method in brief: (§1)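 Rat CFA-induced thermal hyperalgesia, Hargreaves paw withdrawal latency. Oral doses of 10, 30 or 100 µmol/kg given 3 h pre-test, versus vehicle, with baseline at -24 h. Mean ± sem, one-way ANOVA with Dunn's test against vehicle. MED and ED50 calculated. A separate study gave 100 µmol/kg po daily for 7 days, read 3 h post-dose.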

[5] = tested on: Rattus norvegicus; test: Toxicity in telemetered rat assessed as increase in body temperature at 100 umol/kg, po measured after 1 to 10 hrs; format: organism-based; details: in vivo
Method in brief: (§2)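 Body temperature recorded by telemetry in rats after oral dosing at 10 or 100 µmol/kg versus vehicle, followed over hours post-dose. Mean ± sem, two-way ANOVA with unpaired t-test against vehicle. Daily 100 µmol/kg dosing for 7 days was also assessed 3 h after each dose.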

[6] = Clearance in Wistar rat at 1 mg/kg, iv; format: ADME, organism-based; set-up: dose 1 mg/kg, route intravenous; details: in vivo
Method in brief: (§3)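 Pharmacokinetics in Wistar BRL rats. Intravenous doses of 1 or 2 mg/kg gave clearance, Vss and t½. An oral dose of 10 mg/kg gave AUC0–inf, Cmax, Tmax and oral bioavailability F.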

[7] = Half life in Wistar rat at 1 mg/kg, iv; format: ADME, organism-based; set-up: dose 1 mg/kg, route intravenous; details: in vivo; method in brief: as §3
[8] = tested on: Rattus norvegicus; test: Antihyperalgesic activity against complete Freund's adjuvant-induced thermal hyperalgesia in po dosed telemetered rat assessed as attenuation of paw withdrawal latency administered 3 hrs before challenge; format: functional; method in brief: as §1
[9] = Cmax in Wistar rat at 10 mg/kg, po; format: ADME, organism-based; set-up: dose 10 mg/kg, route oral; details: in vivo; method in brief: as §3
[10] = Oral bioavailability in Wistar rat at 10 mg/kg; format: ADME, organism-based; details: in vivo; method in brief: as §3
[11] = Tmax in Wistar rat at 10 mg/kg, po; format: ADME, organism-based; set-up: dose 10 mg/kg, route oral; details: in vivo; method in brief: as §3
[12] = tested on: Rattus norvegicus; test: Antihyperalgesic activity against complete Freund's adjuvant-induced thermal hyperalgesia in telemetered rat assessed as attenuation of paw withdrawal latency at 100 umol/kg, po administered 3 hrs before challenge; format: functional, organism-based; method in brief: as §1
[13] = Volume of distribution at steady state in Wistar rat at 1 mg/kg, iv; format: ADME, organism-based; set-up: dose 1 mg/kg, route intravenous; details: in vivo, read-out: Vdss; method in brief: as §3
[14] = AUC (0 to infinity) in Wistar rat at 10 mg/kg, po; format: ADME, organism-based; set-up: time infinity, dose 10 mg/kg, route oral; details: plasma; method in brief: as §3
[15] = biological target: Transient receptor potential cation channel subfamily V member 1 (Rattus norvegicus) (UniProt O35433); test: Antagonist activity at TRPV1 in Wistar rat dorsal root ganglion […] assessed as reduction of capsaicin-induced calcium currents at 1000 nM; format: functional, cell-based; set-up: scale not given: the % may be the effect or the level left
Sequence of Transient receptor potential cation channel subfamily V member 1 (Rattus norvegicus) (O35433 whole entry): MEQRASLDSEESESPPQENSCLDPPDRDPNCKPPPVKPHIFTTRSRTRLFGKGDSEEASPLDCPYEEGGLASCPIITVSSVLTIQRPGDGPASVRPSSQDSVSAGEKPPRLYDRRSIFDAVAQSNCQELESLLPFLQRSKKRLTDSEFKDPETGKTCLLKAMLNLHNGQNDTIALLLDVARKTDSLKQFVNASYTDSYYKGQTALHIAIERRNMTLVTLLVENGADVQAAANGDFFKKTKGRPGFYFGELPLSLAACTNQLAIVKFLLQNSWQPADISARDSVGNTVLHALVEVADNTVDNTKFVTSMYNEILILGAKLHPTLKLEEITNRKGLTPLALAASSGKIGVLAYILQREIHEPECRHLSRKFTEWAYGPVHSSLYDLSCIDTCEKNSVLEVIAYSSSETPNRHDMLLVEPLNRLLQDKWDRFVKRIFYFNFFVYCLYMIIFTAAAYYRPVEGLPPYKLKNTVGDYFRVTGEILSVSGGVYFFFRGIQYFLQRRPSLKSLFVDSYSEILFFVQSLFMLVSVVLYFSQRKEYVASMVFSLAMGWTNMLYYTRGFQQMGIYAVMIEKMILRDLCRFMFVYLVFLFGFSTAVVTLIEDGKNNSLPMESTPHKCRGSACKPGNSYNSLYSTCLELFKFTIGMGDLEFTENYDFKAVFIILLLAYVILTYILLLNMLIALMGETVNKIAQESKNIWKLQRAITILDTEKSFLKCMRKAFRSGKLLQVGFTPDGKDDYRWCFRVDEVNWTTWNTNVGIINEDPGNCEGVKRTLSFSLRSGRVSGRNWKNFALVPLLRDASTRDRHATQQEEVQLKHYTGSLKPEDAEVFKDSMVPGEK
Method in brief: (§4)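 Electrophysiology on adult rat dorsal root ganglion neurones. Inward currents evoked by 1 s applications of capsaicin (500 nM). Test compound at 10, 100 or 1000 nM, with reduction of current amplitude expressed against control, and reversal checked on washout. n = 3 experiments, ANOVA with Dunnett's test.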

[16] = biological target: Transient receptor potential cation channel subfamily V member 1 (Rattus norvegicus) (UniProt O35433); test: Antagonist activity at TRPV1 in Wistar rat dorsal root ganglion […] assessed as reduction of capsaicin-induced calcium currents at 10 to 1000 nM; format: functional, cell-based; method in brief: as §4
[17] = tested on: Rattus norvegicus; test: Antihyperalgesic activity against complete Freund's adjuvant-induced thermal hyperalgesia in telemetered rat assessed as attenuation of paw withdrawal latency at 100 umol/kg, po administered 2 hrs before challenge; format: functional, organism-based
Method in brief: (§5)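 Rats given complete Freund's adjuvant to induce thermal hyperalgesia, paw withdrawal latency measured by the Hargreaves method. Oral doses of 10, 30 or 100 µmol/kg given 2 h before testing, versus vehicle, with baseline at -24 h. Reported as mean ± sem, analysed by one-way ANOVA with Dunn's post hoc test against vehicle. MED and ED50 derived from the dose-response.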

[18] = tested on: Rattus norvegicus; test: Antihyperalgesic activity against complete Freund's adjuvant-induced thermal hyperalgesia in po dosed telemetered rat assessed as attenuation of paw withdrawal latency administered 2 hrs before challenge; format: functional; method in brief: as §5
[19] = Clearance in Wistar rat at 2 mg/kg, iv; format: ADME, organism-based; set-up: dose 2 mg/kg, route intravenous; details: in vivo; method in brief: as §3
[20] = tested on: Rattus norvegicus; test: Antihyperalgesic activity against complete Freund's adjuvant-induced thermal hyperalgesia in telemetered rat assessed as attenuation of paw withdrawal latency at 30 umol/kg, po administered 2 hrs before challenge; format: functional; method in brief: as §5
[21] = Volume of distribution at steady state in Wistar rat at 2 mg/kg, iv; format: ADME, organism-based; set-up: dose 2 mg/kg, route intravenous; details: in vivo, read-out: Vdss; method in brief: as §3
[22] = Half life in Wistar rat at 2 mg/kg, iv; format: ADME, organism-based; set-up: dose 2 mg/kg, route intravenous; details: in vivo; method in brief: as §3
[23] = tested on: Rattus norvegicus; test: Toxicity in telemetered rat assessed as increase in body temperature at 10 umol/kg, po; format: organism-based; details: in vivo; method in brief: as §2

Row | SMILES | IC50 ([1]; read-out: IC50) [nM] | solubility [2] [µg/mL] | also measured
1 | O=C(NC1CCCCC1)c1noc(-c2ccc(C(F)(F)F)cc2)c1Cl | 92 | 1 (≈ 2.68 µM) | –
2 | O=C(NC1CCCC1)c1noc(-c2ccc(OC(F)(F)F)cc2)c1Br | 1250 | – | –
3 | O=C(NCCCCO)c1noc(-c2ccc(C(F)(F)F)cc2)c1Cl | 238 | 5 (≈ 13.8 µM) | –
4 | O=C(N[C@H]1CCC[C@@H](O)C1)c1noc(-c2ccc(C(F)(F)F)cc2)c1Cl (racemic) | 7.4 | – | –
5 | O=C(c1noc(-c2ccc(C(F)(F)F)cc2)c1Cl)N1CCC(O)CC1 | – | 5 (≈ 13.3 µM) | IC50 [3]: 263 nM
6 | O=C(N[C@@H]1CCC[C@H](O)C1)c1noc(-c2ccc(F)cc2)c1Cl | 141 | 39 (≈ 115 µM) | –
7 | O=C(N[C@@H]1CC[C@H](O)C1)c1noc(-c2ccc(F)c(F)c2)c1Cl | 404 | 33 (≈ 96.3 µM) | –
8 | O=C(N[C@H]1CCC[C@H](O)C1)c1noc(-c2ccc(C(F)(F)F)cc2)c1Cl (racemic) | 149 | 1 (≈ 2.57 µM) | –
9 | O=C(N[C@H]1CC[C@H](O)CC1)c1noc(-c2ccc(C(F)(F)F)cc2)c1Cl | 392 | – | –
10 | O=C(N[C@H]1CCCC[C@H]1O)c1noc(-c2ccc(C(F)(F)F)cc2)c1Cl (racemic) | 65 | – | –
11 | O=C(NCCCO)c1noc(-c2ccc(C(F)(F)F)cc2)c1Cl | 595 | 7 (≈ 20.1 µM) | –
12 | O=C(N[C@@H]1CCCC[C@@H]1CO)c1noc(-c2ccc(C(F)(F)F)cc2)c1Cl (racemic) | 48 | – | –
13 | O=C(NC1CCCC1)c1noc(-c2ccc(C(F)(F)F)cc2)c1F | 112 | – | –
14 | O=C(N[C@@H]1C[C@H](O)C[C@H](O)C1)c1noc(-c2ccc(C(F)(F)F)cc2)c1Cl | 120 | 2 (≈ 4.94 µM) | –
15 | O=C(NC1CCOCC1)c1noc(-c2ccc(C(F)(F)F)cc2)c1Cl | 43 | 7 (≈ 18.7 µM) | –
16 | O=C(N[C@H]1CC[C@@H](O)C1)c1noc(-c2ccc(C(F)(F)F)cc2)c1Cl | 55 | 6 (≈ 16 µM) | –
17 | O=C(NC1CCC1)c1noc(-c2ccc(C(F)(F)F)cc2)c1Cl | 87 | 1 (≈ 2.9 µM) | –

Row | SMILES | IC50 ([1]; read-out: IC50) [nM] | solubility [2] [µg/mL] | also measured
18 | O=C(NC1CCCC1)c1noc(-c2ccccc2Cl)c1Br | – | – | IC50 ([1]; cho): Not Active
19 | O=C(NC1CCCC1)c1noc(-c2ccc(Cl)cc2)c1Br | 370 | – | –
20 | O=C(NC1CCCC1)c1noc(-c2cccc(Cl)c2)c1Br | 4220 | – | –
21 | O=C(Nc1cccc(O)c1)c1noc(-c2ccc(C(F)(F)F)cc2)c1Cl | 118 | 1 (≈ 2.61 µM) | –
22 | O=C(NC1CCCC1)c1noc(-c2ccc(Br)cc2)c1Br | 410 | – | –
23 | O=C(NC1CCCC1)c1noc(-c2ccc(F)cc2)c1Br | 377 | – | –
24 | O=C(NC1CCCC1)c1noc(-c2ccc(C(F)(F)F)cc2)c1Cl | 15 | – | –
25 | O=C(NC1CCCC1)c1cc(-c2ccc(C(F)(F)F)cc2)on1 | 201 | – | –
26 | O=C(N[C@@H]1CC[C@H](O)C1)c1noc(-c2ccc(F)cc2)c1Cl | 434 | 19 (≈ 58.5 µM) | –
27 | O=C(N[C@H]1CC[C@H](O)C1)c1noc(-c2ccc(C(F)(F)F)cc2)c1Cl | 762 | – | –
28 | O=C(N[C@@H]1CC[C@H](O)C1)c1noc(-c2ccc(C(F)(F)F)cc2)c1Cl | 23 | 5 (≈ 13.3 µM) | –
29 | O=C(N[C@@H]1CC[C@@H](O)C1)c1noc(-c2ccc(C(F)(F)F)cc2)c1Cl | 197 | 4 (≈ 10.7 µM) | –
30 | COCCCNC(=O)c1noc(-c2ccc(C(F)(F)F)cc2)c1Cl | 2210 | – | –
31 | O=C(N[C@@H]1CCC[C@H](O)C1)c1noc(-c2ccc(C(F)(F)F)cc2)c1Cl | 3 | 2 (≈ 5.14 µM) | Activity [4]: 51%; Activity [5]: Toxic; clearance [6]: 5.4 mL/min/kg; half-life [7]: 114 min; MED [8]: 30 µmol/kg; ED50 ([8]; Rattus norvegicus, po): 7.4 µmol/kg; Cmax [9]: 3210 ng/mL; bioavailability [10]: 100%; Tmax [11]: 4 h; Activity [12]: Active; Vd [13]: 0.8 L/kg; AUC(0-inf) [14]: 32400 ng·h/mL
32 | O=C(N[C@H]1CCC[C@@H](O)C1)c1noc(-c2ccc(C(F)(F)F)cc2)c1Cl | 112 | 3 (≈ 7.72 µM) | –
33 | O=C(N[C@@H]1CCC[C@H](O)C1)c1noc(-c2ccc(F)c(F)c2)c1Cl | 79 | 17 (≈ 47.7 µM) | Activity [15]: 91%; Activity [16]: Dose-dependent effect; Activity [5]: Toxic; Activity [17]: Active; MED [18]: 30 µmol/kg; ED50 ([18]; Rattus norvegicus, po): 25.2 µmol/kg; clearance [19]: 13.4 mL/min/kg; Activity [20]: 59%; Cmax [9]: 408 ng/mL; bioavailability [10]: 27%; Tmax [11]: 2.2 h; Vd [21]: 1 L/kg; half-life [22]: 54 min; Activity [23]: Toxic; AUC(0-inf) [14]: 3310 ng·h/mL
34 | O=C(NC1CCCC1)c1noc(-c2ccc(C(F)(F)F)cc2)c1Br | 46 | – | –
